This is an account of results in ChEMBL document CHEMBL2163340, “Fluostatins I-K from the South China Sea-derived micromonospora rosaria SCSIO N160” (J Nat Prod, 2012).

In brackets after ≈: the same amount, converted by molar mass.

Broadly, the IC50 is the point on the concentration scale where inhibition reaches its midpoint. The low end stands for inhibition by little substance, the high end for a need for much substance. As usually defined, the MIC is the smallest concentration in the dilution series that meets the test's criterion for growth inhibition. Higher therefore signals a less susceptible organism.

The test system of one assay is MCF7. Briefly: Cytotoxicity against human MCF7 cells by SRB assay. The format is functional, cell-based. In a few lines:
(§1)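 Sulforhodamine B assay following a previously described protocol, run on three human tumour lines: MCF-7 (breast adenocarcinoma), NCI-H460 (non-small-cell lung cancer) and SF-268 (glioma). Activity was reported as IC50.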
For orientation: Sulforhodamine B stains cellular protein and so reports cell mass.

In the next assay the test system is NCI-H460. As to the kind of experiment: Cytotoxicity against human NCI-H460 cells by SRB assay. The format is functional, cell-based. In a few lines: as §1
The subject of the next assay is SF-268. As to the kind of experiment: Cytotoxicity against human SF268 cells by SRB assay. The format is functional, cell-based. In outline:
as §1

A further assay deals with Candida albicans. Briefly: Antifungal activity against Candida albicans ATCC 10231 after 18 hrs by broth microdilution method. It counts as functional. The settings on record: ATCC 10231, 18 h. In outline:
(§2)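 Broth microdilution. Pre-cultures were grown 16 h on a rotary shaker: the bacteria at 37 °C and C. albicans at 28 °C. Each was adjusted with sterile medium to OD600 0.04–0.06, diluted a further 10-fold, and dispensed to plates. Compounds were serially diluted from 64 to 0.125 μg/mL in duplicate. OD600 was read after 18 h. MIC was the lowest concentration completely inhibiting visible growth, taken from two independent experiments.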
(In broth dilution the organism is exposed to a series of concentrations in liquid medium.)

Another assay has as its system Bacillus subtilis. As to the kind of experiment: Antibacterial activity against Bacillus subtilis SCSIO BS01 after 18 hrs by broth microdilution method. The format is functional. The settings on record: SCSIO BS01, 18 h. In a few lines: as §2
Another assay relates to Bacillus thuringiensis. Briefly: Antibacterial activity against Bacillus thuringiensis SCSIO BT01 after 18 hrs by broth microdilution method. The settings on record: SCSIO BT01, 18 h. It counts as functional. In a few lines:
as §2

In a further assay the test system is Staphylococcus aureus. As to the kind of experiment: Antibacterial activity against Staphylococcus aureus ATCC 29213 after 18 hrs by broth microdilution method. The settings on record: ATCC 29213, 18 h. The format is functional. In a few lines: as §2
The test system of another assay is Escherichia coli. Briefly: Antibacterial activity against Escherichia coli ATCC 25922 after 18 hrs by broth microdilution method. The format is functional. The settings on record: ATCC 25922, 18 h. In a few lines: as §2

As for `CC(C)C(=O)O[C@@H]1c2c(cc(O)c3c2C(=O)c2cccc(O)c2-3)C(=O)[C@@]2(C)O[C@@H]12` [FLUOSTATIN D], the IC50 with MCF7, in the assay with NCI-H460 and in the assay on SF-268 was greater than 100 µM throughout. In addition, the MIC with Candida albicans, in the assay with Bacillus subtilis, in the assay on Bacillus thuringiensis, against Staphylococcus aureus and in the assay on Escherichia coli was greater than 64 µg/mL each time.

Regarding `CCC(C)C(=O)O[C@@H]1c2c(cc(O)c3c2C(=O)c2cccc(O)c2-3)C(=O)[C@@]2(C)O[C@@H]12` (some centres not stated) [FLUOSTATIN J], the IC50 in the assay with MCF7, in the assay on NCI-H460 and in the assay on SF-268 was greater than 100 µM throughout. The MIC with Candida albicans, against Bacillus subtilis, with Bacillus thuringiensis, with Staphylococcus aureus and with Escherichia coli was greater than 64 µg/mL in each case.

With `C[C@]1(O)C=Cc2c(cc(O)c3c2C(=O)c2cccc(O)c2-3)C1=O` [FLUOSTATIN K], the IC50 with MCF7, in the assay with NCI-H460 and in the assay on SF-268 was greater than 100 µM in each case. Further, the minimum inhibitory concentration (MIC) against Candida albicans, in the assay on Bacillus subtilis, against Bacillus thuringiensis, in the assay on Staphylococcus aureus and in the assay on Escherichia coli was greater than 64 µg/mL throughout.

On to `C[C@]1(Cl)C(=O)c2cc(O)c3c(c2[C@@H](O)[C@@H]1O)C(=O)c1cccc(O)c1-3` [FLUOSTATIN E], for which the IC50 in the assay with MCF7, in the assay with NCI-H460 and in the assay with SF-268 was greater than 100 µM throughout. The MIC in the assay with Candida albicans, against Bacillus subtilis, against Bacillus thuringiensis, with Staphylococcus aureus and against Escherichia coli was greater than 64 µg/mL throughout.

With `Cc1cc(O)c2c3c(ncc2c1)C(=O)c1c(O)cccc1C3=O` [PHENANTHROVIRIDONE], the IC50 in the assay with MCF7 stood at 0.17 µM; in the assay with NCI-H460, 2.18 µM; with SF-268, 0.09 µM. Moreover, the minimum inhibitory concentration (MIC) in the assay with Candida albicans is greater than 64 µg/mL; in the assay on Bacillus subtilis, 64 µg/mL (≈ 210 µM); against Bacillus thuringiensis it was 4 µg/mL (≈ 13.1 µM); against Staphylococcus aureus, 0.25 µg/mL (≈ 0.819 µM); in the assay on Escherichia coli it was 32 µg/mL (≈ 105 µM).

As for `CC(C)C(=O)O[C@@H]1c2c(cc(O)c3c2C(=O)c2cccc(O)c2-3)C(=O)[C@H](C)[C@H]1O` [FLUOSTATIN I], the IC50 in the assay with MCF7, with NCI-H460 and with SF-268 was greater than 100 µM each time. Further, the MIC against Candida albicans, with Bacillus subtilis, in the assay with Bacillus thuringiensis, against Staphylococcus aureus and against Escherichia coli was greater than 64 µg/mL each time.

For `C[C@]12O[C@H]1[C@H](O)c1c(cc(O)c3c1C(=O)c1cccc(O)c1-3)C2=O` [FLUOSTATINS C], the IC50 in the assay with MCF7, with NCI-H460 and with SF-268 was greater than 100 µM each time. Besides, the MIC in the assay with Candida albicans was greater than 64 µg/mL; against Bacillus subtilis, greater than 64 µg/mL; with Bacillus thuringiensis it was greater than 64 µg/mL; in the assay on Staphylococcus aureus, 16 µg/mL (≈ 49.3 µM); with Escherichia coli, greater than 64 µg/mL.

Consider `CO[C@@H]1c2c(cc(O)c3c2C(=O)c2cccc(O)c2-3)C(=O)[C@@]2(C)O[C@@H]12` [FLUOSTATIN F], for which the IC50 with MCF7, with NCI-H460 and in the assay with SF-268 was greater than 100 µM each time. Further, the MIC against Candida albicans is greater than 64 µg/mL; in the assay with Bacillus subtilis, greater than 64 µg/mL; with Bacillus thuringiensis, greater than 64 µg/mL; with Staphylococcus aureus, 32 µg/mL (≈ 94.6 µM); with Escherichia coli, greater than 64 µg/mL.

As for `C[C@]1(O)CC(=O)c2c(cc(O)c3c2C(=O)c2cccc(O)c2C3=O)C1` [RABELOMYCIN], the IC50 amounted to 4.28 µM with MCF7, 9.91 µM in the assay with NCI-H460 and 5.54 µM with SF-268. Also, the MIC against Candida albicans is greater than 64 µg/mL; in the assay with Bacillus subtilis, 16 µg/mL (≈ 47.3 µM); against Bacillus thuringiensis it was 8 µg/mL (≈ 23.6 µM); with Staphylococcus aureus, 1 µg/mL (≈ 2.96 µM); against Escherichia coli, 16 µg/mL (≈ 47.3 µM).
